Experimental findings from ChEMBL document CHEMBL4196022, “Alkynyl-containing phenylthiazoles: Systemically active antibacterial agents effective against methicillin-resistant Staphylococcus aureus (MRSA)” (Eur J Med Chem, 2018) are described below.

This assay has as its system Staphylococcus aureus. The assay is described as follows: Antibacterial activity against methicillin-resistant Staphylococcus aureus USA300 in neutropenic Balb/c mouse thigh infection model assessed as reduction in bacterial burden in thigh at 20 mg/kg, ip administered twice at 2 and 12 hrs post infection and measured at 24 hrs post infection relative to control. On the set-up: scale not given: the % may be the effect or the level left. In kind it is functional. The procedure, abridged: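 Female BALB/c mice, 6–8 weeks old, n=5, made neutropenic with i.p. cyclophosphamide 150 and 100 mg/kg on days −4 and −1. Right thigh injected with 100 μL of 5.35×10^7 CFU/mL USA300. […] Thighs harvested at 24 h and counted as CFU/g on mannitol salt agar.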

`C/C(=N\NC(=N)N)c1sc(-c2ccc(C#CC3CC3)cc2)nc1C`: the Activity is on record as 77%.
